# Screens (PubChem)
# An excerpt weighted towards active compounds, which were near 6.8% of everything screened.
# HSF1 activator: increases HSF-1 driven luciferase reporter signal | NIH3T3-HGL HSF-1 luciferase reporter, MG132, 8 h; 100% = twice DMSO control signal | activation, % at 9 µM | 1.7% of 300,000 active | AID 504408;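 active = mean replicate activation of at least 50% with a set share of replicates each reaching 50%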;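 note: 0% = median of the neutral control wells and 100% = twice that signal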
# HSF1 inhib: HSF1 inhibition; activity change, negative = inhibition, % at 7.5 µM (by protocol); 0.77% of 300,000 active; NIH3T3-HGL HSE-luciferase, MG132-induced, luminescence 8 h; stronger effect = lower value; AID 2098;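 active = more than half of replicate wells show activity change below -50%, luminescence cut by over half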;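 note: luciferase reports HSF-1 transcriptional activity via heat shock element; 0% = median of DMSO wells and -100% = zero luminescence signal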
# HCV core dimer: blocks dimerization of HCV core protein; TR-FRET GST/Flag-core106 dimerization, 1536-well; inhibition, % at 5 µM; 0.33% of 300,000 active;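 active = inhibition above the mean of all tested compounds plus 3 SD, set per screening campaign, cut at about 45% in these data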
#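 test system = GST/Flag-tagged HCV core106 proteins | probe or stimulus = Eu donor and XL665 acceptor anti-tag antibodies | times = compound-protein-antibody incubation 4 h at 22.5 °C | signal = TR-FRET, excitation 340 nm, emission 617 and 671 nm | measure = percent inhibition of core106 dimerization signal | controls = wells lacking GST-core106 and wells with excess unlabelled core106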
# ALR inh: human ALR oxidase inhibition via reduced H2O2. P55789. 3.8% of 290,000 active. inhibition, % (test concentration not listed). AID 485317. purified ALR, DTT oxidation, H2O2 HRP-luminol luminescence;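 active = mean replicate inhibition above about 79%, with every replicate also reaching it, limit read from the data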
# Target sequence (P55789 whole entry, looked up): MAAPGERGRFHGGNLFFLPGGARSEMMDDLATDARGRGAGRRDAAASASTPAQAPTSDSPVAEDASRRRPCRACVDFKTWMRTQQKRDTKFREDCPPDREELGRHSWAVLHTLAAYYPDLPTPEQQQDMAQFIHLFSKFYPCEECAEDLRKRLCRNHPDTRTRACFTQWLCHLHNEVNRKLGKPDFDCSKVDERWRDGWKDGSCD
# PHOSPHO1 inh: PHOSPHO1 (human) inhibition | 1.1% of 290,000 active | AID 1565 | recombinant PHOSPHO1, absorbance phosphatase assay | inhibition, % at 13.3 µM; in the data active = inhibition above about 60%
# Target sequence (Q8TCT1 whole entry, looked up): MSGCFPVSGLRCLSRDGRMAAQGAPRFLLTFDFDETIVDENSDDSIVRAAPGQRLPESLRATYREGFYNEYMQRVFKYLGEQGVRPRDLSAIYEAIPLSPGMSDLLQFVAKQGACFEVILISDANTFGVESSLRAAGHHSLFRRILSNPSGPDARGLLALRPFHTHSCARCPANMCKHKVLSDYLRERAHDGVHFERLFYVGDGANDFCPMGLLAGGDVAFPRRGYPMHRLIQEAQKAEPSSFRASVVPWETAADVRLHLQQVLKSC
# AI-2 QS modul: modulates the Vibrio harveyi AI-2 quorum sensing system | activity change, % at 7.5 µM | 0.4% of 300,000 active | Vibrio harveyi JMH597 AI-2 luminescence/OD600 ratio, 9 h; stronger effect = lower value; strain lacks LuxN and CqsS sensors; 0 = neutral-control median; in the data active = activity change below about -75%, passing the limit was not always enough;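 note: luminescence divided by OD600 gain over 9 h not by final OD600 alone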
# Active calls of the source: *; . = not tested or not shown.
SMILES,HSF1 activator,HSF1 inhib,HCV core dimer,ALR inh,PHOSPHO1 inh,AI-2 QS modul
O=C(Cc1ccc([N+](=O)[O-])cc1)N1N=C(C2CC2)CC1(O)C(F)(F)F (configuration not stated),68*,12,6,-10,4,13
CCCc1ccc2oc(C(=O)N3CCN(c4cnccn4)CC3)c(C)c2c1,26,2,6,-8,3,38
Cc1cc(S(=O)(=O)Nc2cccc(Cl)c2)c(C)s1,2,3,7,-1,2,13
CCCCn1c(SCC(=O)c2ccc(OC)cc2OC)nc2cc(S(N)(=O)=O)ccc21,4,0,79*,.,38,23
CCOC(=O)c1c(C)[nH]c(C)c1S(=O)(=O)NC1CCN(C(=O)OCC)CC1,-6,2,-4,-2,44,11
Cc1cc(-c2ccc(C(C)C)c(S(=O)(=O)NCCN3CCC(C)CC3)c2)on1,67*,15,-1,-3,18,13
CC1CC(C)CN(C(=O)CCS(=O)(=O)c2ccc3c(c2)NC(=O)CS3)C1 (configuration not stated),85*,31,7,-3,10,11
CCOC(=O)CCc1c(C)c2ccc(OCC(=O)N3CCOCC3)c(C)c2oc1=O,-7,-2,5,-5,62*,18
COc1ccc(C(CNC(=O)c2cccc(NS(=O)(=O)c3ccc(Br)cc3)c2)N(C)C)cc1 (configuration not stated),5,5,-4,-4,.,7
CC1CCN(S(=O)(=O)c2ccc3c(c2)N(CC(=O)N(C)Cc2ccco2)C(=O)CO3)CC1,-10,-7,-12,-2,13,8
Cc1ccc(-n2c(N)c(C(=O)N3CCOCC3)sc2=S)cc1,-3,1,0,-4,76*,9
C/C=C/C=N/NC(=O)CN(c1ccc(Br)cc1)S(=O)(=O)c1ccccc1,-4,5,5,3,2,20
Cc1ccc(C)c(NC(=O)CN(C)C(=O)Cn2c(=O)oc3ccccc32)c1,-1,-2,1,-17,.,14
CC(C(=O)Nc1ccc(Cl)cc1)N1C(=O)NC2(CCCC2)C1=O (configuration not stated),-7,-5,-3,5,43,5
CCC1(C)Cc2c(sc3nc(SCC(=O)c4ccccc4)[nH]c(=O)c23)CO1 (configuration not stated),12,4,4,-21,8,12
CCOC(=O)C(C)/C(C)=N\Nc1ccc([N+](=O)[O-])cc1[N+](=O)[O-] (configuration not stated),-5,-4,2,-7,-13,13
COc1cc(C2NC(=O)NC(C)=C2C(=O)OCC2CCCO2)cc(OC)c1OC (configuration not stated),8,-2,2,0,33,3
CCOc1ccc(Nc2nc(NCC3CCCO3)c3ccccc3n2)cc1 (configuration not stated),8,12,-5,22,-15,18
NC1=C([N+](=O)[O-])C(c2ccc(F)cc2)C2=C(CCCC2=O)O1 (configuration not stated),39,0,-6,43,3,68
Nc1cccc(Nc2nc(OC(C(F)(F)F)C(F)(F)F)nc(OC(C(F)(F)F)C(F)(F)F)n2)c1,-5,-12,-1,0,41,7
COc1ccc2nc(C)cc(N/N=C/c3ccccc3)c2c1,.,.,.,-1,.,.
COCCn1c(=O)[nH]c2cc(C(=O)N3CCN(c4cccc(C(F)(F)F)c4)CC3)ccc2c1=O,9,0,7,-10,37,15
CN(C)c1ccc(NC(=O)CCn2c(=S)oc3ccccc32)cc1,7,8,-19,98*,43,14
COc1ccc(NCC(=O)N/N=C/C2CCCCC2)cc1,-3,-1,2,92*,33,-4
Cc1ccc(C(=O)Nc2nc3ccccc3[nH]2)cc1,-9,-25,13,-1,36,.
SMILES,HSF1 activator,HSF1 inhib,HCV core dimer,ALR inh,PHOSPHO1 inh,AI-2 QS modul
CCCCOc1ccc(CSCCN)cc1Cl,18,1,-2,.,33,18
C(=N\Nc1nc2ccccc2[nH]1)/c1ccc2c(c1)OCCO2,71*,49,-8,.,28,-24
N#Cc1ccsc1NC(=O)CSc1nnc(-c2ccccc2)o1,56*,52,10,37,23,42
CCCCOc1cccc(C2C(C(=O)c3cccs3)=C(O)C(=O)N2Cc2cccnc2)c1 (configuration not stated),-73,-64*,10,32,-17,48
COc1ccccc1NC(=O)CSc1nnc(C)o1,-3,-3,0,-7,10,6
N#CCCn1nnc(-c2ccccc2F)n1,-71,-63*,-1,-6,-2,24
CN1c2ccsc2/C(=N/Nc2ccccc2)CS1(=O)=O,46,38,-25,99*,-74,41
Cc1noc(NS(=O)(=O)c2ccc(NC(=O)CSc3nc4ccccc4s3)cc2)c1C,-6,0,-1,99*,51,12
Cc1[nH]c2ccccc2c1C(C[N+](=O)[O-])c1cccs1 (configuration not stated),-79,-75*,-6,59,-6,9
O=C(Cc1ccc(Cl)cc1)Nc1ccccc1Sc1ccccc1,20,7,4,-3,-9,16
Cc1ccc(OCc2nnc(SCC(=O)Nc3ccc(N4CCOCC4)cc3)o2)cc1,6,-3,3,-3,11,.
CCOC(=O)C(C)/C(C)=N/NC(N)=S (configuration not stated),9,3,-5,96*,3,14
CCOC(=O)CSC1=C(C#N)C(=O)NC2(CCCCC2)S1,-3,-2,1,98*,98*,27
CCOC(=O)c1cnn(-c2ccccc2)c1-n1cccc1,-77,-74*,-7,-2,-6,-8
CCOC(=O)Cc1cc(=O)n(-c2nc3ccccc3s2)[nH]1,-10,-2,10,98*,9,58
COCCn1c(SCC(=O)Nc2ccc(OC)c(S(N)(=O)=O)c2)nc2ccccc21,-7,-1,0,-26,-1,6
O=C(NCCN1CCN(c2ccccc2)CC1)C1CCCN(S(=O)(=O)c2cnc[nH]2)C1 (configuration not stated),-2,-4,1,97*,6,21
COc1cccc(NC(=O)CSc2nc3c([nH]c4ccccc43)c(=O)n2C)c1,95*,41,-1,0,38,22
C=CCN(Cc1nc(-c2ccc(OC)c(OC)c2)oc1C)C1CCS(=O)(=O)C1 (configuration not stated),-2,3,1,-1,-3,3
COc1ccc(CCN2C(=O)c3ccccc3NC2c2cc(Cl)c(O)c(OC)c2)cc1 (configuration not stated),-2,8,-18,9,-6,8
O=C(/C=C/c1ccc(F)cc1)NC(=S)N1CCN(c2ccccn2)CC1,59*,51,2,15,56,16
CCn1cc(/C=C(\NC(=O)c2ccccc2F)C(=O)NCCN2CCOCC2)c2ccccc21,9,-1,-10,10,65*,-13
